Eleven molecules from ChEMBL document CHEMBL1275288, “Effect of milrinone analogues on intracellular calcium increase in single living H9C2 cardiac cells” (Eur J Med Chem, 2010) can be followed below.

The test system of series [1] is H9c2. Nature of the series: Increase in cytoplasmic intracellular calcium level in differentiated rat H9c2 cells depolarized through 60 mM KCl application in presence of extracellular calcium assessed as cells that prolonged KCl-dependent intracellular [Ca2+] transient at 10 uM by Fura-2-AM dye based epifluorescent microscopy. In kind it is functional. The method in brief:
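Differentiated H9C2 cardiomyocytes (10 nM retinoic acid daily, 1% FCS) loaded with Fura 2-AM for 40 min, then 15 min at 37 °C in NES. Depolarized with 60 mM KCl in NES with extracellular Ca2+. 10 µM compound given within 30 s after start of the KCl-dependent plateau. Ratio imaging at 340/380 nm excitation, 510 nm emission. Scored as percent of tested cells (n per compound) with prolonged transient.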
A general note: Calcium flux is commonly read through the fluorescence of an indicator in the cells.

In series [2] the test system is H9c2. Nature of the series: Increase in cytoplasmic intracellular calcium level in differentiated rat H9c2 cells at 10 uM by Fura-2-AM dye based epifluorescent microscopy. Type of series: functional. Put shortly:
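Retinoic acid (10 nM, daily)-differentiated H9C2 cells loaded 40 min with Fura 2-AM, washed in NES, held 15 min at 37 °C for dye de-esterification. Cells stimulated directly with 10 µM compound; single living cells imaged by epifluorescence microscopy, excitation 340/380 nm, emission 510 nm, whole-cell fluorescence ratio. Minimum 10, maximum 25 cells per compound; percentage of cells showing basal [Ca2+]i increase.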

For series [3], the system named is H9c2. Nature of the series: Cytotoxicity against differentiated rat H9c2 cells assessed as reduction in cell viability at 10 nM after 24 hrs by MTT assay. In kind it is cell-based. The note with it: h9c2, 24 h, 0.01 µM. Put shortly: (§1)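 H9C2 rat embryonic ventricular cell line, grown subconfluent in DMEM-F12 with 10% heat-inactivated FBS; differentiated cells obtained in 1% FCS medium with 10 nM retinoic acid added daily with medium renewal. Cells, undifferentiated or differentiated, exposed 24 h to 10 nM, 1, 10 or 100 µM compound; viability by MTT reduction to formazan, optical density at 570 nm, expressed as percent of control.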
(Tetrazolium assays rely on reduction of a dye to a coloured formazan, in cell work by metabolically active cells.)

Series [4] concerns H9c2. Nature of the series: Cytotoxicity against differentiated rat H9c2 cells assessed as reduction in cell viability at 1 uM after 24 hsr by MTT assay. In kind it is cell-based. As to conditions: h9c2, 1 µM. The method in brief: as §1
Series [5] relates to H9c2. Nature of the series: Toxicity against undifferentiated rat H9c2 cells assessed as reduction in cell viability at 100 uM after 24 hrs by MTT assay. Type of series: cell-based. The note with it: h9c2, 24 h. Put shortly: as §1
Series [6] relates to H9c2. Nature of the series: Cytotoxicity against differentiated rat H9c2 cells assessed as reduction in cell viability at 100 uM after 24 hrs by MTT assay. The note with it: h9c2, 24 h. Type of series: cell-based. The method in brief:
as §1

For series [7], the system named is H9c2. Nature of the series: Cytotoxicity against differentiated rat H9c2 cells assessed as reduction in cell viability at 10 uM after 24 hrs by MTT assay. Type of series: cell-based. The note with it: h9c2, 24 h. The method in brief: as §1

Turning to `Cc1ccc(C#N)c(=O)[nH]1`, the Activity is on record as 45% in series [1]; 78% in series [2]; 90% in series [3]; 90% in series [4]; 50% in series [5]; 50% in series [6]. Besides, in series [7], the Activity amounted to 75%.

Consider `Cc1[nH]c(=O)c(C#N)cc1C(=O)O`, for which the Activity in series [1] is reported as 0%.

For `CCOC(=O)c1cc(C#N)c(=O)[nH]c1C`, in series [1], the Activity came to 0%.

On to `Cc1[nH]c(=O)c(C#N)cc1C(=O)OCc1ccccc1`, for which, in series [1], the Activity is given as 0%.

Turning to `Cc1[nH]c(=O)c(C#N)cc1C(=O)NCc1ccccc1`, the Activity in series [1] was determined as 40%; in series [3], 90%; in series [5], 20%; in series [7], 75%.

On to `CCC(NC(=O)c1cc(C#N)c(=O)[nH]c1C)c1ccccc1` (centres undefined), for which the Activity is listed as 30% in series [1]; 90% in series [3]; 90% in series [4]; 50% in series [5]; 50% in series [6]; 75% in series [7].

For the molecule `CCOC(=O)N1CCC(NC(=O)c2cc(C#N)c(=O)[nH]c2C)CC1`, the Activity in series [1] was 25%; in series [3], 90%; in series [4], 90%; in series [5], 20%; in series [6], 50%; in series [7] it was 75%.

Regarding `Cc1[nH]c(=O)c(C#N)cc1C(=O)OCCSc1ccccn1`, the Activity in series [1] is reported as 0%.

For `Cc1[nH]c(=O)c(C#N)cc1C(=O)OCCSc1nc2ccccc2s1`, the Activity in series [1] is 0%.

On to `Cc1[nH]c(=O)c(C#N)cc1C(=O)NC(C)c1ccccc1` (centres undefined), for which, in series [1], the Activity is reported as 0%.

`Cc1[nH]c(=O)c(C#N)cc1-c1ccncc1` [MILRINONE]: the Activity in series [1] is recorded as 50%; in series [3] it was 90%; in series [4], 90%; in series [6], 50%; in series [7], 75%.
